Reference: article PMC3825517 (Nature structural & molecular biology, 2013)
Blank lines part the entries; values can stand above or below the molecule they belong to.

Key:
DinF-BH [1] = molecular target: T1, DinF-BH (Halalkalibacterium halodurans, UniProt Q9KAX3); test: Fluorescence polarization assay of R6G binding to purified DinF-BH; set-up: species or system Bacillus halodurans
T1 sequence (Q9KAX3 1-464): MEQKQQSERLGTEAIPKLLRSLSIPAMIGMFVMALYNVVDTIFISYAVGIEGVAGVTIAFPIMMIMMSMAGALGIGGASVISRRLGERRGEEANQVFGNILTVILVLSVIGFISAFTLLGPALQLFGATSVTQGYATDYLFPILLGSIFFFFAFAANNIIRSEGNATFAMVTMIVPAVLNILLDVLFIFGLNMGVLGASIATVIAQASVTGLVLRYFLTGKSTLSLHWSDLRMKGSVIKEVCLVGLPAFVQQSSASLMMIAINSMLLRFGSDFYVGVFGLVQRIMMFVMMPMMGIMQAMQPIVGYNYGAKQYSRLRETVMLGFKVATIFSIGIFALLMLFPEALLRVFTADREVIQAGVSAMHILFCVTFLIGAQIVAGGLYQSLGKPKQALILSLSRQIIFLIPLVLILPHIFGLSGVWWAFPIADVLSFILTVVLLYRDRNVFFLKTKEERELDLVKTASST

DinF-BH D40N mutant = molecular target: T2, DinF-BH D40N mutant (Halalkalibacterium halodurans, UniProt Q9KAX3, D40N); test: Fluorescence polarization assay of R6G binding to purified D40N mutant; set-up: species or system Bacillus halodurans
T2 sequence (Q9KAX3 1-464 D40N): T1 sequence (Q9KAX3 1-464)
Summary of the method: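 Each protein concentration was read after a 10-min incubation. Kd comes from the binding isotherm, three titrations, SD. For pH dependence the binding solutions spanned pH 5.5–9.0, fitted to Kd = (1 + [H+]/Ki)Kmin.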

DinF-BH [2] = molecular target: T1, DinF-BH; test: Fluorescence measurement of H+-release upon drug binding; assay type: biochemical, Bacillus halodurans; conditions: 4 μM protein, 250 μM TPP, fluoresceine pH indicator, repeated three times
Summary of the method: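 Purified transporter was dialysed against 10% (vol/vol) glycerol, 50 mM NaCl and 0.03% (wt/vol) DDM, then diluted to 4 μM in the same buffer with 2 μM fluoresceine as pH indicator. The sample was stirred, and fluorescence was read at excitation 494 nm and emission 521 nm. TPP was added to 250 μM. Three repeats.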

DinF-BH [3] = molecular target: T1, DinF-BH; test: Drug-H+ antiport assay in everted membrane vesicles containing DinF-BH; assay type: biochemical, Bacillus halodurans; conditions: 250 μM TPP, acridine orange fluorescence
NorM-NG = test: Drug-H+ antiport assay in everted membrane vesicles containing NorM-NG; assay type: biochemical, Neisseria gonorrhoeae; conditions: 250 μM TPP, acridine orange fluorescence

SMILES: CC/N=c1\cc2oc3cc(NCC)c(C)cc3c(-c3ccccc3C(=O)OCC)c-2cc1C [R6G, rhodamine 6G]
Kd (DinF-BH [1]): 3.1 ± 0.4 µM
Kd (DinF-BH D40N mutant): 107 ± 4.1 µM

stoichiometry of H+ released per DinF-BH upon drug binding (DinF-BH [2]): 1.00 ± 0.07 H^+ per DinF-BH
H+ efflux (fluorescence dequenching) on addition of substrate, DinF-BH vesicles (DinF-BH [3]): elicited efflux of H^+
SMILES: c1ccc([P+](c2ccccc2)(c2ccccc2)c2ccccc2)cc1 [TPP, tetraphenylphosphonium]
H+ efflux (fluorescence dequenching) on addition of substrate, NorM-NG vesicles (NorM-NG): no response

SMILES: C(=NC1CCCCC1)=NC1CCCCC1 [dicyclohexylcarbodiimide]
effect of treatment of DinF-BH on the binding of R6G (DinF-BH [1]; treatment of DinF-BH with the chemical): abolished the binding of R6G
